Values after ≈ are worked out from the molar mass of the structure shown.

The first experiment has as its system Rhizoctonia solani. Description: Fungicidal activity against Rhizoctonia solani by mycelium growth rate test. The class given is functional, organism-based.
In the case of `CCCO/N=C1\CCCCCCCCCCC(=O)NCCC1`, the 50% effective concentration (EC50) was 3.62 mg/L (≈ 11.7 µM).
Take `CCCO/N=C1/CCCCCCCCCCC(=O)NCC1`: the EC50 was 22.1 mg/L (≈ 74.5 µM).
As to `O=C1CCCCCCCCCC/C(=N/OCc2ccc(Cl)cc2)CCCN1`, the EC50 is 68.4 mg/L (≈ 174 µM).
On the same count and under the same terms, for `O=C1CCCCCCCCCC/C(=N\OCc2ccc(Cl)cc2)CCCN1` the value was 164 mg/L (≈ 418 µM); for `O=C1CCCCCCCCCC/C(=N/OCc2c(F)cccc2Cl)CCCN1`, 2.34 mg/L (≈ 5.69 µM).
Same read-out and setting: for `O=C1CCCCCCCCCC/C(=N\OCc2c(F)cccc2Cl)CCCN1` the value was 6.21 mg/L (≈ 15.1 µM).
`CCCON=C1CCCCCCCCCCC(=O)OCCC1` gave a concentration for a half-maximal effect (EC50) of 8.08 mg/L (≈ 25.9 µM).
As to `C=CCON=C1CCCCCCCCCCC(=O)OCCC1`, the response was half-maximal at 12.8 mg/L (≈ 41.2 µM) (EC50).
`CCCCON=C1CCCCCCCCCCC(=O)OCCC1` yielded an EC50 of 13.4 mg/L (≈ 41 µM).
The compound `CCCCCCCON=C1CCCCCCCCCCC(=O)OCCC1` showed a concentration giving a half-maximal response (EC50) of 9.68 mg/L (≈ 26.3 µM).
`CCCCCCCCCCCCCCCCON=C1CCCCCCCCCCC(=O)OCCC1` showed an EC50 of 40.4 mg/L (≈ 81.8 µM).
Still for that read-out and setting: for `O=C1CCCCCCCCCCC(=NOCc2ccccc2)CCCO1` the value was 45.1 mg/L (≈ 126 µM); for `O=C1CCCCCCCCCCC(=NOCc2ccc(Cl)cc2)CCCO1`, 19.6 mg/L (≈ 49.8 µM); for `O=C1CCCCCCCCCCC(=NOCc2c(F)cccc2Cl)CCCO1`, 51.3 mg/L (≈ 124 µM).
The same measure, in the same setting: for `O=C1CCCCCCCCCC/C(=N\OCc2cccnc2)CCN1` the value was 52.5 mg/L (≈ 152 µM).
On the same count and under the same terms, for `CCO/N=C1\CCCCCCCCCCC(=O)NCCC1` the value was 22.7 mg/L (≈ 76.7 µM); for `CCCO/N=C1/CCCCCCCCCCC(=O)NCCC1`, 13.1 mg/L (≈ 42.3 µM); for `C=CCO/N=C1/CCCCCCCCCCC(=O)NCCC1`, 45.6 mg/L (≈ 148 µM).
In turn, `C=CCO/N=C1\CCCCCCCCCCC(=O)NCCC1` returned an EC50 of 15.9 mg/L (≈ 51.6 µM).
On the same count and under the same terms, for `CCCCO/N=C1/CCCCCCCCCCC(=O)NCCC1` the value was 3.97 mg/L (≈ 12.2 µM); for `CCCCO/N=C1\CCCCCCCCCCC(=O)NCCC1`, 2.34 mg/L (≈ 7.21 µM); for `CCCCCCCO/N=C1/CCCCCCCCCCC(=O)NCCC1`, 19.2 mg/L (≈ 52.5 µM).
Same read-out and setting: for `CCCCCCCO/N=C1\CCCCCCCCCCC(=O)NCCC1` the value was 27.9 mg/L (≈ 76.1 µM); for `CCCCCCCCCCCCCCCCO/N=C1/CCCCCCCCCCC(=O)NCCC1`, 47.8 mg/L (≈ 96.9 µM).
Still for that read-out and setting: for `CCCCCCCCCCCCCCCCO/N=C1\CCCCCCCCCCC(=O)NCCC1` the value was 51.5 mg/L (≈ 104 µM); for `O=C1CCCCCCCCCC/C(=N/OCc2ccccc2)CCCN1`, 5.84 mg/L (≈ 16.3 µM); for `O=C1CCCCCCCCCC/C(=N\OCc2ccccc2)CCCN1`, 8.28 mg/L (≈ 23.1 µM).
With `O=C1CCCCCCCCCC/C(=N\OCc2ccccc2)CCN1`, the EC50 was 7.24 mg/L (≈ 21 µM).
`Cc1ccc(CO/N=C2/CCCCCCCCCCC(=O)NCC2)cc1` gave an EC50 of 111 mg/L (≈ 310 µM).
On the same count and under the same terms, for `Cc1ccc(CO/N=C2\CCCCCCCCCCC(=O)NCC2)cc1` the value was 50.5 mg/L (≈ 141 µM); for `O=C1CCCCCCCCCC/C(=N/OCc2ccc(F)cc2)CCN1`, 74.9 mg/L (≈ 207 µM); for `O=C1CCCCCCCCCC/C(=N\OCc2ccc(F)cc2)CCN1`, 12.1 mg/L (≈ 33.3 µM).
On the same count and under the same terms, for `O=C1CCCCCCCCCC/C(=N/OCc2ccc(Cl)cc2)CCN1` the value was 97.2 mg/L (≈ 257 µM).
Still for that read-out and setting: for `O=C1CCCCCCCCCC/C(=N\OCc2ccc(Cl)cc2)CCN1` the value was 84.8 mg/L (≈ 224 µM); for `O=C1CCCCCCCCCC/C(=N/OCc2ccc([N+](=O)[O-])cc2)CCN1`, 49.3 mg/L (≈ 127 µM).
The compound `O=C1CCCCCCCCCC/C(=N\OCc2ccc([N+](=O)[O-])cc2)CCN1` yielded a concentration giving a half-maximal response (EC50) of 166 mg/L (≈ 427 µM).
On the same count and under the same terms, for `O=C1CCCCCCCCCC/C(=N/OCc2c(F)cccc2Cl)CCN1` the value was 1730 mg/L (≈ 4370 µM); for `O=C1CCCCCCCCCC/C(=N\OCc2c(F)cccc2Cl)CCN1`, 43 mg/L (≈ 108 µM).
On the same count and under the same terms, for `O=C1CCCCCCCCCC/C(=N/OCc2ccc(Cl)cc2Cl)CCN1` the value was 100 mg/L (≈ 242 µM).
For the compound `O=C1CCCCCCCCCC/C(=N\OCc2ccc(Cl)cc2Cl)CCN1`, the 50% effective concentration (EC50) stood at 106 mg/L (≈ 256 µM).
In turn, `O=C1CCCCCCCCCC/C(=N/OCc2cccnc2)CCN1` returned an EC50 of 56.4 mg/L (≈ 163 µM).
Same read-out and setting: for `CCO/N=C1\CCCCCCCCCCC(=O)NCC1` the value was 25.8 mg/L (≈ 91.5 µM); for `CCCO/N=C1\CCCCCCCCCCC(=O)NCC1`, 9.11 mg/L (≈ 30.7 µM).
On the same count and under the same terms, for `C=CCO/N=C1/CCCCCCCCCCC(=O)NCC1` the value was 44 mg/L (≈ 150 µM); for `C=CCO/N=C1\CCCCCCCCCCC(=O)NCC1`, 21.8 mg/L (≈ 73.9 µM); for `CCCCO/N=C1/CCCCCCCCCCC(=O)NCC1`, 55.1 mg/L (≈ 177 µM).
`CCCCO/N=C1\CCCCCCCCCCC(=O)NCC1` yielded a half-maximal effective concentration (EC50) of 7.21 mg/L (≈ 23.2 µM).
In turn, `CC(C)CO/N=C1/CCCCCCCCCCC(=O)NCC1` had an EC50 of 48.4 mg/L (≈ 156 µM).
On the same count and under the same terms, for `CC(C)CO/N=C1\CCCCCCCCCCC(=O)NCC1` the value was 30.4 mg/L (≈ 97.8 µM); for `CCCCCCCO/N=C1/CCCCCCCCCCC(=O)NCC1`, 209 mg/L (≈ 594 µM).
Still for that read-out and setting: for `CCCCCCCO/N=C1\CCCCCCCCCCC(=O)NCC1` the value was 50.3 mg/L (≈ 143 µM); for `CCCCCCCCCCCCCCO/N=C1/CCCCCCCCCCC(=O)NCC1`, 101 mg/L (≈ 224 µM); for `CCCCCCCCCCCCCCO/N=C1\CCCCCCCCCCC(=O)NCC1`, 69.1 mg/L (≈ 153 µM).
In turn, `CCCCCCCCCCCCCCCCO/N=C1/CCCCCCCCCCC(=O)NCC1` had a concentration for a half-maximal effect (EC50) of 135 mg/L (≈ 282 µM).
In turn, `CCCCCCCCCCCCCCCCO/N=C1\CCCCCCCCCCC(=O)NCC1` showed an EC50 of 127 mg/L (≈ 266 µM).
Same read-out and setting: for `O=C1CCCCCCCCCC/C(=N/OCc2ccccc2)CCN1` the value was 18.1 mg/L (≈ 52.7 µM); for `CO/N=C1/CCCCCCCCCCC(=O)NCC1`, 51.3 mg/L (≈ 191 µM); for `CO/N=C1\CCCCCCCCCCC(=O)NCC1`, 55.8 mg/L (≈ 208 µM).
On the same count and under the same terms, for `COC(=O)Nc1nc2ccccc2[nH]1` [CARBENDAZIM] the value was 1.54 mg/L (≈ 8.05 µM).

The next experiment has as its system Phytophthora capsici. Nature of the experiment: Fungicidal activity against Phytophthora capsici assessed as growth inhibition. Type of experiment: functional, organism-based.
`CCCON=C1CCCCCCCCCCC(=O)NCCC1`: the EC50 is 57.8 mg/L (≈ 186 µM).

For the next experiment, the system named is Fulvia fulva. Description: Fungicidal activity against Passalora fulva Cooke (tomato leaf mold fungi) assessed as growth inhibition. The class given is functional, organism-based.
As for `CCCON=C1CCCCCCCCCCC(=O)NCCC1`, the concentration giving a half-maximal response (EC50) worked out at 53.1 mg/L (≈ 171 µM).

A further experiment relates to Alternaria solani. Nature of the experiment: Fungicidal activity against Alternaria solani assessed as growth inhibition. The class given is functional, organism-based.
Regarding `CCCON=C1CCCCCCCCCCC(=O)NCCC1`, the 50% effective concentration (EC50) was determined as 44.2 mg/L (≈ 142 µM).

The subject of another experiment is Pythium aphanidermatum. Description: Fungicidal activity against Pythium aphanidermatum assessed as growth inhibition. The class given is functional, organism-based.
Turning to `CCCON=C1CCCCCCCCCCC(=O)NCCC1`, the 50% effective concentration (EC50) was 33.3 mg/L (≈ 107 µM).

The next experiment relates to Fusarium oxysporum f. sp. vasinfectum. Nature of the experiment: Fungicidal activity against cotton Fusarium oxysporum f. sp. vasinfectum (fusarium wilt fungi) assessed as growth inhibition. Type of experiment: functional, organism-based.
As for `CCCON=C1CCCCCCCCCCC(=O)NCCC1`, the EC50 is 29 mg/L (≈ 93.4 µM).

In a further experiment the test system is Colletotrichum lagenaria. Description: Fungicidal activity against Colletotrichum lagenaria assessed as growth inhibition. The class given is functional, organism-based.
On to `CCCON=C1CCCCCCCCCCC(=O)NCCC1`, for which the concentration giving a half-maximal response (EC50) was 23.9 mg/L (≈ 77 µM).

The subject of the next experiment is Rhizoctonia solani. Description: Fungicidal activity against Rhizoctonia solani assessed as growth inhibition. The class given is functional, organism-based. In outline:
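Mycelium growth rate test on Rhizoctonia solani Kühn. Inhibition rate was measured at 100, 50, 25, 12.5 and 6.25 µg/mL. EC50 was estimated by logistic analysis. A commercial fungicide reference was run under the same conditions.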
On to `CCCON=C1CCCCCCCCCCC(=O)NCCC1`, for which the half-maximal effective concentration (EC50) was 4.6 mg/L (≈ 14.8 µM).

Another experiment concerns Verticillium albo-atrum. Nature of the experiment: Fungicidal activity against Vercicillium albo-atrum assessed as growth inhibition. Type of experiment: functional, organism-based.
As for `CCCON=C1CCCCCCCCCCC(=O)NCCC1`, the EC50 worked out at 19.3 mg/L (≈ 62.2 µM).

The next experiment has as its system Botryosphaeria berengeriana. Nature of the experiment: Fungicidal activity against Botryosphaeria berengeriana Nose (apple ring spot fungi) assessed as growth inhibition. The class given is functional, organism-based.
`CCCON=C1CCCCCCCCCCC(=O)NCCC1`: the EC50 was determined as 13.8 mg/L (≈ 44.4 µM).

For another experiment, the system named is Phomopsis asparagi. Nature of the experiment: Fungicidal activity against Phomopsis asparagi assessed as growth inhibition. Type of experiment: functional, organism-based.
Take `CCCON=C1CCCCCCCCCCC(=O)NCCC1`: the concentration for a half-maximal effect (EC50) amounted to 12 mg/L (≈ 38.6 µM).

The test system of a further experiment is Botrytis cinerea. Nature of the experiment: Fungicidal activity against Botryotinia fuckeliana assessed as growth inhibition. The class given is functional, organism-based.
In the case of `CCCON=C1CCCCCCCCCCC(=O)NCCC1`, the EC50 is 8.6 mg/L (≈ 27.7 µM).

Another experiment has as its system Phyllosticta. Description: Fungicidal activity against Phyllospicpa physaleos Sacc (tomato southern blight fungi) assessed as growth inhibition. Type of experiment: functional, organism-based.
For `CCCON=C1CCCCCCCCCCC(=O)NCCC1`, the concentration for a half-maximal effect (EC50) amounted to 1.9 mg/L (≈ 6.12 µM).

The test system of the next experiment is Alternaria kikuchiana. Nature of the experiment: Fungicidal activity against Alternaria kikuchiana (pear black spot fungi) assessed as growth inhibition. Type of experiment: functional, organism-based.
`CCCON=C1CCCCCCCCCCC(=O)NCCC1`: the EC50 turned out to be 1.2 mg/L (≈ 3.86 µM).

One may read the EC50 as the concentration giving half of the maximal effect.

Source of the values: ChEMBL document CHEMBL3045435, “Synthesis and fungicidal activity of macrolactams and macrolactones with an oxime ether side chain” (J Agric Food Chem, 2007).
